{"source": "ChEMBL document CHEMBL5724801", "about": "“EUbOPEN Chemogenomics Library - Multiplex” (2024)", "key": {"[1]": {"tested_on": "HEK-293T", "test": "Multiplex assay against HEK293T", "assay_type": "toxicity, cell-based", "settings": "human", "procedure,_shortened": "(§1)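 Cells were classed with CellPathfinder machine-learning gating, first as Hoechst high-intensity objects or normal cells, then (normal cells) as healthy, pyknosed or fragmented nuclei, and finally (pyknosed cells) as mitotic or apoptotic. Staining of live cells at seeding used Hoechst33342, BioTracker Green Microtubule Cytoskeleton Dye, MitoTracker Red and Annexin V Alexa Fluor 680, with imaging on a CQ1 microscope at 37°C and 5% CO2 after compound addition. Tubulin, mitochondrial-mass and membrane-permeability phenotypes are per cents of healthy-nucleus cells.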"}, "[2]": {"tested_on": "U2OS", "test": "Multiplex assay against U2OS", "assay_type": "toxicity, cell-based", "settings": "human", "procedure,_shortened": "as §1"}, "[3]": {"settings": "24 h, 10 µM, compound concentration 10 uM"}, "[4]": {"settings": "48 h, 1 µM, compound concentration 1 uM"}, "[5]": {"settings": "48 h, 10 µM, compound concentration 10 uM"}, "[6]": {"settings": "12 h, 1 µM, compound concentration 1 uM"}, "[7]": {"settings": "12 h, 10 µM, compound concentration 10 uM"}, "[8]": {"settings": "24 h, 1 µM, compound concentration 1 uM"}}, "note": "Several values for one entry are separate records, joined by “and”; a condition that tells them apart may be missing. Identical values can stand only once.", "data": [{"smiles": "COCCNc1cc(NC(=O)N2CCCc3cc(CN4CCOCC4=O)c(C=O)nc32)ncc1C#N", "values": [{"measurement": "Population Fragmented Nuclei (%)", "setting": "[1]; [3]", "value": "2.91% and 3.95%"}, {"measurement": "Population Healthy Nuclei (%)", "setting": "[1]; [3]", "value": "67.48% and 25.99%"}, {"measurement": "Population Hoechst High Intensity Objects (%)", "setting": "[1]; [3]", "value": "0.24% and 0%"}, {"measurement": "Population Membrane Permeable-Phenotype (%)", "setting": "[1]; [3]", "value": "1.44% and 0%"}, {"measurement": "Population Mitochondria Different-Phenotype (%)", "setting": "[1]; [3]", "value": "24.82% and 19.57%"}, {"measurement": "Population Mitotic Cells (%)", "setting": "[1]; [3]", "value": "72.95% and 79.03%"}, {"measurement": "Population Normal (%)", "setting": "[1]; [3]", "value": "99.76% and 100%"}, {"measurement": "Population Pyknosed Nuclei (%)", "setting": "[1]; [3]", "value": "29.61% and 70.06%"}, {"measurement": "Population Tubulin-Different-Phenotype (%)", "setting": "[1]; [3]", "value": "39.21% and 21.74%"}, {"measurement": "Total Cell Count", "setting": "[1]; [3]", "value": "413 and 177"}, {"measurement": "Population Apoptotic (%)", "setting": "[1]; [4]", "value": "7.19% and 11.39%"}, {"measurement": "Population Fragmented Nuclei (%)", "setting": "[1]; [4]", "value": "2.68% and 2.4%"}, {"measurement": "Population Healthy Nuclei (%)", "setting": "[1]; [4]", "value": "85.58% and 59.62%"}, {"measurement": "Population Hoechst High Intensity Objects (%)", "setting": "[1]; [4]", "value": 0, "unit": "%"}, {"measurement": "Population Membrane Permeable-Phenotype (%)", "setting": "[1]; [4]", "value": "6% and 3.23%"}, {"measurement": "Population Mitochondria Different-Phenotype (%)", "setting": "[1]; [4]", "value": "14.96% and 30.65%"}, {"measurement": "Population Mitotic Cells (%)", "setting": "[1]; [4]", "value": "92.81% and 88.61%"}, {"measurement": "Population Normal (%)", "setting": "[1]; [4]", "value": 100, "unit": "%"}, {"measurement": "Population Apoptotic (%)", "setting": "[1]; [5]", "value": "11.67% and 18.75%"}, {"measurement": "Population Fragmented Nuclei (%)", "setting": "[1]; [5]", "value": "2.84% and 5.15%"}, {"measurement": "Population Healthy Nuclei (%)", "setting": "[1]; [5]", "value": "81.65% and 53.65%"}, {"measurement": "Population Hoechst High Intensity Objects (%)", "setting": "[1]; [5]", "value": 0, "unit": "%"}, {"measurement": "Population Membrane Permeable-Phenotype (%)", "setting": "[1]; [5]", "value": "4.91% and 4%"}, {"measurement": "Population Mitochondria Different-Phenotype (%)", "setting": "[1]; [5]", "value": "35.13% and 34.4%"}, {"measurement": "Population Mitotic Cells (%)", "setting": "[1]; [5]", "value": "88.33% and 81.25%"}, {"measurement": "Population Normal (%)", "setting": "[1]; [5]", "value": 100, "unit": "%"}, {"measurement": "Population Pyknosed Nuclei (%)", "setting": "[1]; [5]", "value": "15.5% and 41.2%"}, {"measurement": "Population Apoptotic (%)", "setting": "[2]; [6]", "value": "30.77% and 39.13%"}, {"measurement": "Population Fragmented Nuclei (%)", "setting": "[2]; [6]", "value": "2.11% and 3.05%"}, {"measurement": "Population Healthy Nuclei (%)", "setting": "[2]; [6]", "value": "87.63% and 82.93%"}, {"measurement": "Population Hoechst High Intensity Objects (%)", "setting": "[2]; [6]", "value": 0, "unit": "%"}, {"measurement": "Population Membrane Permeable-Phenotype (%)", "setting": "[2]; [6]", "value": "0.6% and 5.15%"}, {"measurement": "Population Mitochondria Different-Phenotype (%)", "setting": "[2]; [6]", "value": "0% and 8.82%"}, {"measurement": "Population Mitotic Cells (%)", "setting": "[2]; [6]", "value": "69.23% and 60.87%"}, {"measurement": "Population Normal (%)", "setting": "[2]; [6]", "value": 100, "unit": "%"}, {"measurement": "Population Pyknosed Nuclei (%)", "setting": "[2]; [6]", "value": "10.26% and 14.02%"}, {"measurement": "Population Tubulin-Different-Phenotype (%)", "setting": "[2]; [6]", "value": "0.6% and 0%"}, {"measurement": "Total Cell Count", "setting": "[2]; [6]", "value": "380 and 164"}, {"measurement": "Population Apoptotic (%)", "setting": "[2]; [7]", "value": "46.15% and 40%"}, {"measurement": "Population Fragmented Nuclei (%)", "setting": "[2]; [7]", "value": "0.86% and 7.8%"}, {"measurement": "Population Healthy Nuclei (%)", "setting": "[2]; [7]", "value": "91.64% and 78.01%"}, {"measurement": "Population Hoechst High Intensity Objects (%)", "setting": "[2]; [7]", "value": 0, "unit": "%"}, {"measurement": "Population Membrane Permeable-Phenotype (%)", "setting": "[2]; [7]", "value": "1.57% and 1.82%"}, {"measurement": "Population Mitochondria Different-Phenotype (%)", "setting": "[2]; [7]", "value": "0.31% and 6.36%"}, {"measurement": "Population Mitotic Cells (%)", "setting": "[2]; [7]", "value": "53.85% and 60%"}, {"measurement": "Population Normal (%)", "setting": "[2]; [7]", "value": 100, "unit": "%"}, {"measurement": "Population Pyknosed Nuclei (%)", "setting": "[2]; [7]", "value": "7.49% and 14.18%"}, {"measurement": "Population Tubulin-Different-Phenotype (%)", "setting": "[2]; [7]", "value": "1.26% and 0.91%"}, {"measurement": "Total Cell Count", "setting": "[2]; [7]", "value": "347 and 141"}, {"measurement": "Population Apoptotic (%)", "setting": "[2]; [8]", "value": "29.17% and 39.13%"}, {"measurement": "Population Fragmented Nuclei (%)", "setting": "[2]; [8]", "value": "2.21% and 0.97%"}, {"measurement": "Population Healthy Nuclei (%)", "setting": "[2]; [8]", "value": "88.93% and 87.92%"}, {"measurement": "Population Hoechst High Intensity Objects (%)", "setting": "[2]; [8]", "value": 0, "unit": "%"}, {"measurement": "Population Membrane Permeable-Phenotype (%)", "setting": "[2]; [8]", "value": "1.66% and 3.85%"}, {"measurement": "Population Mitochondria Different-Phenotype (%)", "setting": "[2]; [8]", "value": "0% and 4.95%"}, {"measurement": "Population Mitotic Cells (%)", "setting": "[2]; [8]", "value": "70.83% and 60.87%"}, {"measurement": "Population Normal (%)", "setting": "[2]; [8]", "value": 100, "unit": "%"}, {"measurement": "Population Pyknosed Nuclei (%)", "setting": "[2]; [8]", "value": "8.86% and 11.11%"}, {"measurement": "Population Tubulin-Different-Phenotype (%)", "setting": "[2]; [8]", "value": "1.04% and 0.55%"}, {"measurement": "Total Cell Count", "setting": "[2]; [8]", "value": "542 and 207"}, {"measurement": "Population Apoptotic (%)", "setting": "[2]; [3]", "value": "54.55% and 40.91%"}, {"measurement": "Population Fragmented Nuclei (%)", "setting": "[2]; [3]", "value": "1.52% and 9.32%"}, {"measurement": "Population Healthy Nuclei (%)", "setting": "[2]; [3]", "value": "91.34% and 77.02%"}, {"measurement": "Population Hoechst High Intensity Objects (%)", "setting": "[2]; [3]", "value": 0, "unit": "%"}, {"measurement": "Population Membrane Permeable-Phenotype (%)", "setting": "[2]; [3]", "value": "0.95% and 2.42%"}, {"measurement": "Population Mitochondria Different-Phenotype (%)", "setting": "[2]; [3]", "value": "0% and 9.68%"}, {"measurement": "Population Mitotic Cells (%)", "setting": "[2]; [3]", "value": "45.45% and 59.09%"}, {"measurement": "Population Normal (%)", "setting": "[2]; [3]", "value": 100, "unit": "%"}, {"measurement": "Population Pyknosed Nuclei (%)", "setting": "[2]; [3]", "value": "7.14% and 13.66%"}, {"measurement": "Population Tubulin-Different-Phenotype (%)", "setting": "[2]; [3]", "value": "0.95% and 1.61%"}, {"measurement": "Total Cell Count", "setting": "[2]; [3]", "value": "462 and 161"}, {"measurement": "Population Apoptotic (%)", "setting": "[2]; [4]", "value": "32.88% and 50%"}, {"measurement": "Population Fragmented Nuclei (%)", "setting": "[2]; [4]", "value": "2.93% and 2.02%"}, {"measurement": "Population Healthy Nuclei (%)", "setting": "[2]; [4]", "value": "89.69% and 90.49%"}, {"measurement": "Population Hoechst High Intensity Objects (%)", "setting": "[2]; [4]", "value": 0, "unit": "%"}, {"measurement": "Population Membrane Permeable-Phenotype (%)", "setting": "[2]; [4]", "value": "1.01% and 2.23%"}, {"measurement": "Population Mitochondria Different-Phenotype (%)", "setting": "[2]; [4]", "value": "0.23% and 5.1%"}, {"measurement": "Population Mitotic Cells (%)", "setting": "[2]; [4]", "value": "67.12% and 50%"}, {"measurement": "Population Normal (%)", "setting": "[2]; [4]", "value": 100, "unit": "%"}, {"measurement": "Population Pyknosed Nuclei (%)", "setting": "[2]; [4]", "value": "7.38% and 7.49%"}, {"measurement": "Population Tubulin-Different-Phenotype (%)", "setting": "[2]; [4]", "value": "0.56% and 1.27%"}, {"measurement": "Total Cell Count", "setting": "[2]; [4]", "value": "989 and 347"}, {"measurement": "Population Apoptotic (%)", "setting": "[2]; [5]", "value": "38.46% and 32.14%"}, {"measurement": "Population Fragmented Nuclei (%)", "setting": "[2]; [5]", "value": "3.01% and 6.33%"}, {"measurement": "Population Healthy Nuclei (%)", "setting": "[2]; [5]", "value": "86.02% and 81.86%"}, {"measurement": "Population Hoechst High Intensity Objects (%)", "setting": "[2]; [5]", "value": 0, "unit": "%"}, {"measurement": "Population Membrane Permeable-Phenotype (%)", "setting": "[2]; [5]", "value": "1.4% and 3.09%"}, {"measurement": "Population Mitochondria Different-Phenotype (%)", "setting": "[2]; [5]", "value": "0.14% and 6.19%"}, {"measurement": "Population Mitotic Cells (%)", "setting": "[2]; [5]", "value": "61.54% and 67.86%"}, {"measurement": "Population Normal (%)", "setting": "[2]; [5]", "value": 100, "unit": "%"}, {"measurement": "Population Pyknosed Nuclei (%)", "setting": "[2]; [5]", "value": "10.96% and 11.81%"}, {"measurement": "Population Tubulin-Different-Phenotype (%)", "setting": "[2]; [5]", "value": "1.68% and 1.03%"}]}]}
